Experiment [1] deals with T1, Progesterone receptor (Homo sapiens) (UniProt P06401).
T1 sequence (whole entry): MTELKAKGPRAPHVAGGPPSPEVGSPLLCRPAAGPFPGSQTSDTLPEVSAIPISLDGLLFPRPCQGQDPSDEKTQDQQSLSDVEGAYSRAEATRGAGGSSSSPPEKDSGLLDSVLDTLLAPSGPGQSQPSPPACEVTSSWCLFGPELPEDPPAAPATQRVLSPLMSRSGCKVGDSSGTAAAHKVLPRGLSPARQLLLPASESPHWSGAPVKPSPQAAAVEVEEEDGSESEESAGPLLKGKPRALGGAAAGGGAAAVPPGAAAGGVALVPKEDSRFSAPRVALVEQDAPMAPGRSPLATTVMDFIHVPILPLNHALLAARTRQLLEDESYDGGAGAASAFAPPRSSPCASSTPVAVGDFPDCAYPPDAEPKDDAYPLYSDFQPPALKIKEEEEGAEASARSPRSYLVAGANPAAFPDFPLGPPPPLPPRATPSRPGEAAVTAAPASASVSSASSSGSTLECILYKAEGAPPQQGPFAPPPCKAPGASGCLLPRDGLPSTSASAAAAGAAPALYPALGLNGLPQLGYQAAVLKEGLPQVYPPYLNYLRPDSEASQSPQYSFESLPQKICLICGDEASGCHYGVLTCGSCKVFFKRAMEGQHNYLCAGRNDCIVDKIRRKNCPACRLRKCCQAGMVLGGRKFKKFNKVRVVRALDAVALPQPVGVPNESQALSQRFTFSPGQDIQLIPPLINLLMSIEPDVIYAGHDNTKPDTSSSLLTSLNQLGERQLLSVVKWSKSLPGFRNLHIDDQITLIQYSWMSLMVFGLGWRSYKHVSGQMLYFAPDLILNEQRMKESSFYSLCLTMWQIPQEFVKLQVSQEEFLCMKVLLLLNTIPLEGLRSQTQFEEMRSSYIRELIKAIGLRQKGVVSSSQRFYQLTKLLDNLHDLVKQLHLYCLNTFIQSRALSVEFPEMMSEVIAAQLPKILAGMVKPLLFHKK
Description: Relative binding affinity for progesterone receptor in MCF-7 cell cytosol extract.

Experiment [2] is filed under the species Rattus norvegicus. In words: Relative binding affinity for progesterone receptor in rat uterine cytosol extract. The following applies: Uterus. In outline: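 Tissue homogenized in molybdate-free TEGT buffer, and cytosol (105000g supernatant) used at 0.8–1.2 mg/mL protein. Incubation was 20 h at 4 °C with 1.0 nM [3H]R5020 (final) over a competitor range. Bound/free separated on Sephadex LH-20, then scintillation counting.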

As for `C[C@]12CCC(=O)C[C@@H]1CC[C@@H]1[C@@H]2CC[C@]2(C)[C@@H](O)CC[C@@H]12`, the Binding in experiment [1] is 0.205%; in experiment [2], 1.26%.

As for `C[C@@H]1CC2=CC(=O)CCC2[C@H]2CC[C@@]3(C)[C@@H](CC[C@@]3(O)/C=C/I)[C@H]12` (some centres not stated), the figures for the Binding in experiment [1] and in experiment [2] were 9.84% and 12.3%, respectively.

Consider `CC12CC[C@H]3[C@@H]([C@H](I)C[C@H]4CC(=O)CCC43C)[C@@H]1CCC2O` (some centres not stated), for which the results for the Binding in experiment [1] and in experiment [2] were 0.239% and 1.12%, respectively.

As for `C[C@]1(O)CC[C@H]2[C@@H]3CCC4=CC(=O)CCC4=C3C=C[C@@]21C`, the Binding in experiment [1] came out at 98%; in experiment [2], 142%.

For the molecule `CC(=O)[C@H]1CC[C@H]2[C@@H]3CCC4=CC(=O)CC[C@]4(C)[C@H]3CC[C@]12C`, the Binding in experiment [1] and in experiment [2] was 100% throughout.

Take `C[C@]12CC[C@H]3[C@@H](CCC4=CC(=O)CC[C@@]43C)[C@@H]1CC[C@@H]2O`: the Binding was 0.112% in experiment [1] and 1.55% in experiment [2].

Values taken from ChEMBL document CHEMBL1127640, “Synthesis and evaluation of 7 alpha-iodo-5 alpha-dihydrotestosterone as a potential radioligand for androgen receptor” (J Med Chem, 1994).
